According to ChEMBL document CHEMBL4316619 (Bioorg Med Chem Lett, 2019):
Activity calls are given as the source filed them. The rule behind the calls is not given here.

Tests used:
Influenza A virus [1] = experiment: Antiviral activity against Influenza A virus A/PR/8/34 (H1N1) infected in MDCK cells assessed as fold reduction in virus titer at 10 uM measured after 48 hrs by hemagglutination assay relative to control; type: functional, A/Puerto Rico/8/1934(H1N1)
In short: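 MDCK cells were infected with A/PR/8/34 (H1N1) at MOI 0.1 and incubated with compound for 48 h. Supernatant virus was then quantified by hemagglutination assay and standard TCID50 analysis. The single-concentration screen used 10 μM and reports fold reduction in titer. Dose-response runs used triplicate cultures, with percent titer decrease back-calculated from TCID50.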

MDCK = experiment: Cytotoxicity against MDCK cells assessed as reduction in cell viability measured after 48 hrs by CellTiter Glo assay; type: cell-based, Canis lupus familiaris; conditions: dog
In short: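 MDCK cells were incubated with compound under the conditions of the 48 h replication assay. Cytotoxicity was read with the CellTiter-Glo ATP viability assay. Follow-up viability testing used 5, 10, 50 and 100 μM.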

Influenza A virus [2] = experiment: Antiviral activity against Influenza A virus (A/California/7/2009(H1N1)) infected in MDCK cells assessed as reduction in virus-induced cytopathic effect measured on day 5 by Celltiter-Glo luminescence assay; type: functional, organism-based; conditions: 120 h
In short: (§1)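 MDCK cells were infected with seasonal influenza A strains through NIAID resources and scored for protection from virus-induced cell death. Compounds were tested at four concentrations (0.8, 4, 20, 100 μM). EC50/EC90 (reduction of viral cell death) and CC50 (reduction of cell viability) were derived in μM, and SI50 = CC50/EC50.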

Influenza A virus H3N2 = experiment: Antiviral activity against Influenza A virus (A/Brisbane/10/2007(H3N2)) infected in MDCK cells assessed as reduction in virus-induced cytopathic effect measured on day 5 by Celltiter-Glo luminescence assay; type: functional, organism-based; conditions: 120 h; in short: as §1
[3] = Cytotoxicity against MDCK cells assessed as reduction in cell viability measured on day 5 by Celltiter-Glo luminescence assay; type: cell-based, Canis lupus familiaris; conditions: dog, MDCK cells; in short: as §1
Influenza B virus = experiment: Antiviral activity against Influenza B virus (B/Brisbane/60/2008) infected in MDCK cells assessed as reduction in virus-induced cytopathic effect measured on day 5 by Celltiter-Glo luminescence assay; type: functional, organism-based
[4] = molecular target: Non-structural protein 1 (Influenza A virus (strain A/Puerto Rico/8/1934 H1N1)) (UniProt P03496); experiment: Inhibition of NS1 in Influenza A virus A/PR/8/34 (H1N1) infected in MDCK cells assessed as restoration of protein-induced reduction in IFN-beta mRNA expression at 20 uM measured after 6 hrs by RT-PCR analysis; type: cell-based; conditions: Influenza A virus (A/Puerto Rico/8/1934(H1N1))
Sequence of Non-structural protein 1 (Influenza A virus (strain A/Puerto Rico/8/1934 H1N1)) (P03496 whole entry): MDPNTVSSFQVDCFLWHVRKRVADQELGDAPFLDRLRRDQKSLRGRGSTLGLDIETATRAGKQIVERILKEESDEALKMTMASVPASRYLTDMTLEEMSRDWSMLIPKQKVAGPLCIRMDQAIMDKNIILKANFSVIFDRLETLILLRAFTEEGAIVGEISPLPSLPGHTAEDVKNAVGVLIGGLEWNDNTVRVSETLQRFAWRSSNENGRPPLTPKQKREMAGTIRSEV
In short: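 MDCK cells infected with A/PR/8/34 at MOI 2 and incubated 6 h with compound at 20 μM. Cells harvested; IFN-β and β-actin mRNA detected by RT-PCR. Poly(I:C) lane serves as positive control for IFN-β induction.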

SMILES	fold change (FC) (Influenza A virus [1])	Activity (MDCK)	other results
Cc1nn(-c2ccccc2)c2nc3[nH]c(=O)[nH]c(=O)c3c(-c3ccc4c(c3)OCO4)c12	4	Non-Toxic	–
COc1cc(-c2c(C(=O)O)cnc3c2c(C)nn3-c2ccc(F)cc2)ccc1O	4	Non-Toxic	–
Cc1nn(-c2ccc(F)cc2)c2nc(N)c(C#N)c(-c3ccc(O)c(O)c3)c12	16	Non-Toxic	–
COc1ccc(-c2c3c(C)nn(-c4ccccc4)c3nc3[nH]c(=O)[nH]c(=O)c23)cc1O	2	Non-Toxic	–
COc1cc(-c2c(C#N)c(N)nc3c2c(C)nn3-c2ccccc2)ccc1O	32	Non-Toxic	–
NC(=O)c1ncn([C@@H]2O[C@H](CO)[C@@H](O)[C@H]2O)n1 [RIBAVIRIN]	–	–	EC50 (Influenza A virus [2]): 2.2 µM; EC90 (Influenza A virus [2]): 3.5 µM; EC50 (Influenza A virus H3N2): 28.8 µM; EC90 (Influenza A virus H3N2): 34.9 µM
COc1cc(-c2c(C#N)c(O)nc3c2c(C)nn3-c2ccccc2)ccc1O	16	Non-Toxic	–
COc1cc(-c2c(C#N)c(N)nc3c2c(C)nn3-c2ccc(C)cc2)ccc1O	4	Non-Toxic	–
COc1cc(-c2c(C#N)c(N)nc3c2c(C)nn3-c2ccc(C)c(C)c2)ccc1O	4	Non-Toxic	–
Cc1nn(-c2ccccc2)c2nc(N)c(C#N)c(-c3ccc(O)c(O)c3)c12	32	Non-Toxic	–
COc1cc(-c2ccnc3c2c(C)nn3-c2ccc(F)cc2)ccc1O	2	Non-Toxic	–
COc1ccc(-n2nc(C)c3c(-c4ccc(O)c(OC)c4)ccnc32)cc1	32	Non-Toxic	–
COc1cc(-c2c3c(C)nn(-c4ccccc4)c3nc3[nH]c(=O)[nH]c(=O)c23)ccc1O	2	Non-Toxic	–
COc1cccc(-c2ccnc3c2c(C)nn3-c2ccc(F)cc2)c1	4	Toxic	–
COc1ccc(-c2c(C#N)c(N)nc3c2c(C)nn3-c2ccccc2)cc1OC	2	Non-Toxic	–
COc1cc(-c2c(C#N)c(N)nc3c2c(C)nn3-c2ccc(F)cc2)cc(OC)c1OC	0	Non-Toxic	EC50 (Influenza A virus [2]): 18.3 µM; EC90 (Influenza A virus [2]): 42.4 µM; CC50 at 5 day [3]: 0.87 to 6 µM; EC50 (Influenza A virus H3N2): > 50 µM; EC90 (Influenza A virus H3N2): > 50 µM; Activity (Influenza B virus): inactive
O=C(NCCCc1ccccc1)c1ccccc1O	–	–	inhibition [4]: Active
COc1cc(-c2c(C#N)c(O)nc3c2c(C)nn3-c2ccccc2)cc(OC)c1OC	16	Non-Toxic	–
COc1ccc(-c2ccnc3c2c(C)nn3-c2ccc(F)cc2)cc1OC	2	Non-Toxic	–
COc1ccc(-c2c(C#N)c(N)nc3c2c(C)nn3-c2ccc(Cl)cc2)cc1OC	0	Non-Toxic	–
